Assay results as given in ChEMBL document CHEMBL4014306, “Pyrazolopyrimidines as Potent Stimulators for Transient Receptor Potential Canonical 3/6/7 Channels” (J Med Chem, 2017).
Calls of active or inactive are those of the source. The rule behind the calls is not given here.

Tests used:
Format in all cases: cell-based
[1] = biological target: Transient receptor potential cation channel subfamily V member 1 (Homo sapiens) (UniProt Q8NER1); assay: Inhibition of human TRPV1 expressed in HEK293 cells assessed as decrease in capsaicin-evoked increase in intracellular calcium level at 22 uM preincubated for 2 mins followed by capsaicin addition measured for 2.5 mins by Fluo8-AM dye-based fluorescence assay relative to control
Outline: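 Same TRP panel as for the stimulation tests, with FMP dye for TRPC4 and M5 and Fluo8-AM for TRPA1, V1 and M8. Compound applied for 2 min before the channel agonist (TRPC4: 1 μM DAMGO). Inhibition of the agonist response measured on a FlexStation at 32 °C.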

[2] = biological target: T1, Short transient receptor potential channel 7 (Homo sapiens) (UniProt Q9HCX4); assay: Agonist activity at human TRPC7 expressed in HEK293 cells assessed as increase in membrane depolarization measured for 2.5 mins in presence of 2 mM Ca2+ by FLIPR membrane potential dye-based fluorescence assay
T1 sequence (whole entry): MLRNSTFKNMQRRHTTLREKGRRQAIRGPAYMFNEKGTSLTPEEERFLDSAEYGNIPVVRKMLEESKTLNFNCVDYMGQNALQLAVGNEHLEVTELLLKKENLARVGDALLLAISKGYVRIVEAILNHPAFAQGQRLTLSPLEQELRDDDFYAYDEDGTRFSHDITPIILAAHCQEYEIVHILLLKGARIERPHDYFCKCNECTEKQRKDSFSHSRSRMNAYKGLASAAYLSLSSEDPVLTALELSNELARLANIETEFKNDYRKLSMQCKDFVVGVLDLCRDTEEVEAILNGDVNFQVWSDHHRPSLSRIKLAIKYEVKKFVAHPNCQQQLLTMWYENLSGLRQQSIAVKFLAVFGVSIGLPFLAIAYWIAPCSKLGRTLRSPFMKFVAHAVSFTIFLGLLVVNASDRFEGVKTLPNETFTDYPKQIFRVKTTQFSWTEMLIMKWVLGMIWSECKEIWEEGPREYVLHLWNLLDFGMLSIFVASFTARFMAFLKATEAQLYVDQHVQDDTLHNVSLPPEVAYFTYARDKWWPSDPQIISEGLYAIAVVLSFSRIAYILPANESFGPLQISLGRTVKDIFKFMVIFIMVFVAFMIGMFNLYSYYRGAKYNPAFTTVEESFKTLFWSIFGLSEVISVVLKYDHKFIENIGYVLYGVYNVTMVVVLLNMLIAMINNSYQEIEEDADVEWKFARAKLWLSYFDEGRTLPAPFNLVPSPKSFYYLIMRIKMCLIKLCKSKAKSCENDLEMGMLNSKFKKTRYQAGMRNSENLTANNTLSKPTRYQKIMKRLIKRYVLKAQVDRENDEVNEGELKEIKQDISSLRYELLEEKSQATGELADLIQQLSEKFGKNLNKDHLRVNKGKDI

[3] = biological target: T1, Short transient receptor potential channel 7 (Homo sapiens); assay: Antagonist activity at human TRPC7 receptor expressed in HEK293 cells assessed as channel desensitization up to 30 uM in presence of 0.1 mM Ca2+ by whole cell patch-clamp method
Outline: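 Whole-cell clamp of TRPC6/M5 or TRPC7 HEK293 cells with 0.1 mM Ca2+ bath and 400 nM free Ca2+ pipette. Ramps +100 to −100 mV every 1 s. Increasing concentrations given consecutively by perfusion (TRPC6 highest 20–100 μM; TRPC7 up to 30 μM). Currents at positive and negative potentials followed for desensitization.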

Sequence of Transient receptor potential cation channel subfamily V member 1 (Homo sapiens) (Q8NER1 whole entry): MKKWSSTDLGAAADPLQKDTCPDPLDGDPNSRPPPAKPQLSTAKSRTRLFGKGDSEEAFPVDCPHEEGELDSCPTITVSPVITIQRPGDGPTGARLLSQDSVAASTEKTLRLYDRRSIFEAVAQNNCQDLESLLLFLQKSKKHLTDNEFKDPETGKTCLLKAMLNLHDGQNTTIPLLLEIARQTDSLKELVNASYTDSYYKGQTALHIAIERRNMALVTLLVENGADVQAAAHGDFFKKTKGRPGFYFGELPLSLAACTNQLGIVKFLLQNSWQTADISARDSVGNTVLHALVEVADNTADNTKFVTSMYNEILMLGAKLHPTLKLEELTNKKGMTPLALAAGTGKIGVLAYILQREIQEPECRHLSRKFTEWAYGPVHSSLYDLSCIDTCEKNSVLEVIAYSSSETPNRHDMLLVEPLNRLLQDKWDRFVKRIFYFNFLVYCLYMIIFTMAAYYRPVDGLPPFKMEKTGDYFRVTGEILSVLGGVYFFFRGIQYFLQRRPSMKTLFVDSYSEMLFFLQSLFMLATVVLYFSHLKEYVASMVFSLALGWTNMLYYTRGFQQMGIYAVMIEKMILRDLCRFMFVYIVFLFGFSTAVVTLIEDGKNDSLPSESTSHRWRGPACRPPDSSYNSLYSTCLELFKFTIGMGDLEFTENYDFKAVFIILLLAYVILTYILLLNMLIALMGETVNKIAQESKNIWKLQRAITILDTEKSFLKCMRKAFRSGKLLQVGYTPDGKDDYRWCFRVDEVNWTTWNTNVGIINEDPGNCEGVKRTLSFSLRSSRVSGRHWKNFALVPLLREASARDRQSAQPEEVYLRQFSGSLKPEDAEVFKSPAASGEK

Structure (SMILES) | inhibition [1] [%] | Activity [2] | inhibition [3]
CCOC(=O)N1CCC(c2cc(O)n3nc(C)c(-c4ccc(C(F)(F)F)cc4)c3n2)CC1 | < 20 |  | 
CCOC(=O)N1CCC(c2cc(O)n3nc(C)c(-c4ccc(F)cc4)c3n2)CC1 |  | Active | Active
